In assay [1] the target is T1, Growth hormone secretagogue receptor type 1 (Homo sapiens, UniProt Q92847). Description: Inverse agonist activity at human GHSR1a receptor expressed in COS-7 cells assessed as inositol phosphate accumulation after 2 hrs by anion exchange chromatography. In kind it is functional, cell-based.
Assay [2] concerns the target T1, Growth hormone secretagogue receptor type 1. As to the kind of experiment: Inverse agonist activity at human GHSR1a receptor expressed in COS-7 cells assessed as inositol phosphate accumulation after 2 hrs by anion exchange chromatography relative to control. It counts as functional, cell-based.
Assay [3] deals with T2, Neuropeptide Y receptor type 2 (Homo sapiens, UniProt P49146).
T2 sequence (P49146 whole entry): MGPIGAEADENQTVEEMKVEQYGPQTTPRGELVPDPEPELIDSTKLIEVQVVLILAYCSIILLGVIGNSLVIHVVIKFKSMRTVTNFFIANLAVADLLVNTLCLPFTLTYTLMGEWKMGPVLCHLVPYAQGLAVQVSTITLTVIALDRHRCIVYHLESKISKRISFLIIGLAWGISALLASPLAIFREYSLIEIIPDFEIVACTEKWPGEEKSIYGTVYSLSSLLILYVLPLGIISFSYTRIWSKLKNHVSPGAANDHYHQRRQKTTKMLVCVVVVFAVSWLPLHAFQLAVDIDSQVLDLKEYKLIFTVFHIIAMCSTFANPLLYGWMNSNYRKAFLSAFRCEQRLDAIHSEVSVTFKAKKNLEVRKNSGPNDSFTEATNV
Description: Agonist activity at human neuropeptide Y Y2 receptor expressed in COS-7 cells cotransfected with chimeric Gi/q protein assessed as inositol phosphate accumulation after 2 hrs by anion exchange chromatography. It counts as functional, cell-based. A digest of the protocol: (§1)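 Inositol phosphate turnover in COS-7 cells stably co-expressing human Y2 receptor and chimeric Gi/q protein; concentration-response curves, responses as % of maximum Y2 activity; SEM over two biological replicates.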

Assay [4] deals with T3, Neuropeptide Y receptor type 2 (Homo sapiens) (UniProt P49146).
T3 sequence (whole entry): T2 sequence (P49146 whole entry)
As to the kind of experiment: Agonist activity at human neuropeptide Y Y2 receptor expressed in COS-7 cells cotransfected with chimeric Gi/q protein assessed as inositol phosphate accumulation after 2 hrs by anion exchange chromatography relative to control. In kind it is functional, cell-based. A digest of the protocol: as §1

In assay [5] the target is T1, Growth hormone secretagogue receptor type 1. Description: Displacement of [125I]ghrelin from human eYFP-fused ghrelin receptor expressed in COS7 cells after 75 mins by competitive receptor binding assay. In kind it is cell-based, COS-7. (Displacement assays read how much labelled ligand stays bound in the presence of the test substance.)
The target in assay [6] is T2, Neuropeptide Y receptor type 2. As to the kind of experiment: Displacement of [125I]PYY from human neuropeptide Y Y2 receptor expressed in HEK293 cells cotransfected with eYFP fusion protein after 2 hrs by competitive receptor binding assay. It counts as cell-based. A digest of the protocol:
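Competitive binding against 125I-PYY in HEK-293 cells stably expressing human Y2 receptor; concentration-response curves.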

The target of assay [7] is T4, Neuropeptide Y receptor type 1 (Homo sapiens) (UniProt P25929).
T4 sequence (whole entry): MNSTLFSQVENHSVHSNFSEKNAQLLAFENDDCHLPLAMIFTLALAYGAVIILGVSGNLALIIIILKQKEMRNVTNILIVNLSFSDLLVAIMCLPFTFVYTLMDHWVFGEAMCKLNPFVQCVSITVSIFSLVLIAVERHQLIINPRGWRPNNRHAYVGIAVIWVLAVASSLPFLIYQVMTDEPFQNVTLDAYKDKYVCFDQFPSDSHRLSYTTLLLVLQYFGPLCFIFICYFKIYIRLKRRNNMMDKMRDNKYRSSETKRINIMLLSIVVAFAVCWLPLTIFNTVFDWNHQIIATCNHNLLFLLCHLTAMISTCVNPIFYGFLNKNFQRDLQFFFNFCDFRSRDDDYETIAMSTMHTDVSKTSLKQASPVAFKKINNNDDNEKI
As to the kind of experiment: Agonist activity at human neuropeptide Y Y1 receptor expressed in COS-7 cells cotransfected with chimeric Gi/q protein assessed as inositol phosphate accumulation at 1 uM after 2 hrs by anion exchange chromatography. It counts as functional, cell-based. In a few lines: (§2)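 COS-7 cells stably co-expressing the corresponding human Y receptor plus a chimeric Gi/q protein; single high concentration tested in inositol phosphate accumulation; response as % of NPY response at each receptor; SEM over two biological replicates.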

Assay [8] concerns the target Neuropeptide Y receptor type 4 (Homo sapiens) (UniProt P50391). As to the kind of experiment: Agonist activity at human neuropeptide Y Y4 receptor expressed in COS-7 cells cotransfected with chimeric Gi/q protein assessed as inositol phosphate accumulation at 1 uM after 2 hrs by anion exchange chromatography. It counts as functional, cell-based. In a few lines: as §2

Assay [9] has as its target T5, Neuropeptide Y receptor type 5 (Homo sapiens) (UniProt Q15761).
T5 sequence (whole entry): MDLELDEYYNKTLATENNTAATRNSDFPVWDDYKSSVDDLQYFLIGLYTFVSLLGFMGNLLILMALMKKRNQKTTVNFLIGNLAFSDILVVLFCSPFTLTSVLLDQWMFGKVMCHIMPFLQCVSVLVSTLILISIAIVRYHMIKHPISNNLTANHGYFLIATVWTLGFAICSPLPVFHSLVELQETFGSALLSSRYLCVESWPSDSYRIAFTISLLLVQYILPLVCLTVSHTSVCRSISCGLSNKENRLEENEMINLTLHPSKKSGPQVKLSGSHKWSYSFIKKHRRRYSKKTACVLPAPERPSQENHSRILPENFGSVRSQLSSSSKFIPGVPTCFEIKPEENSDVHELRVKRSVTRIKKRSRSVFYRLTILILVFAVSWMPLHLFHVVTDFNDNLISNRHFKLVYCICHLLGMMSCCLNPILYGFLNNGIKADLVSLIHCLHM
As to the kind of experiment: Agonist activity at human neuropeptide Y Y5 receptor expressed in COS-7 cells cotransfected with chimeric Gi/q protein assessed as inositol phosphate accumulation at 1 uM after 2 hrs by anion exchange chromatography. In kind it is functional, cell-based. A digest of the protocol:
as §2

Assay [10] relates to Mus musculus. Description: Effect on food intake in diet-induced obese C57BL/6JRj mouse at 500 nM/kg, sc. It counts as functional, organism-based. In a few lines: (§3)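 Freely fed diet-induced obese mice, saline control group; single acute dose, SC at 500 nM/kg or IP at 50, 100 or 250 nM/kg; cumulative food intake and body weight recorded.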
The test system of assay [11] is Mus musculus. Description: Effect on body weight in diet-induced obese C57BL/6JRj mouse at 500 nM/kg, sc. It counts as functional, organism-based. A digest of the protocol:
as §3

Assay [12] deals with Mus musculus. As to the kind of experiment: Effect on food intake in diet-induced obese C57BL/6JRj mouse at 50 to 250 nM/kg, ip. It counts as functional, organism-based. A digest of the protocol:
as §3

Assay [13] relates to Mus musculus. As to the kind of experiment: Effect on body weight in diet-induced obese C57BL/6JRj mouse at 50 to 250 nM/kg, ip. It counts as functional, organism-based. A digest of the protocol: as §3
The subject of assay [14] is Mus musculus. As to the kind of experiment: Effect on food intake in diet-induced obese C57BL/6JRj mouse at 100 nM/kg, ip administered daily for 10 days. In kind it is functional, organism-based. In a few lines: (§4)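 Freely fed diet-induced obese mice randomized to groups, saline as control; daily IP injection at 100 nM/kg for 10 days; cumulative food intake and body weight tracked in parallel; drug-by-time interaction analysed by repeated-measures ANOVA.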

The subject of assay [15] is Mus musculus. Description: Effect on body weight in diet-induced obese C57BL/6JRj mouse at 100 nM/kg, ip administered daily for 10 days. In kind it is functional, organism-based. A digest of the protocol: as §4
In assay [16] the test system is Mus musculus. As to the kind of experiment: Decrease in food intake in diet-induced obese C57BL/6JRj mouse at 0.25 nM/h, sc administered via osmotic minipumps daily for 14 days. It counts as functional, organism-based.
Assay [17] deals with Mus musculus. As to the kind of experiment: Effect on body weight in diet-induced obese C57BL/6JRj mouse at 0.25 nM/h, sc administered via osmotic minipumps daily for 14 days. It counts as functional, organism-based.

The source made the active and inactive calls. No cut-off for these calls is given here. Residues, ends and D or L forms follow the SMILES beside them. Where only a bound is given, the exact number is not on record here.

As a reminder, the EC50 is the concentration giving half of the maximal effect. What is called IC50 is the concentration that inhibits the measured activity by half. Low readings indicate higher potency, high ones lower potency.

T1 sequence (Q92847 whole entry): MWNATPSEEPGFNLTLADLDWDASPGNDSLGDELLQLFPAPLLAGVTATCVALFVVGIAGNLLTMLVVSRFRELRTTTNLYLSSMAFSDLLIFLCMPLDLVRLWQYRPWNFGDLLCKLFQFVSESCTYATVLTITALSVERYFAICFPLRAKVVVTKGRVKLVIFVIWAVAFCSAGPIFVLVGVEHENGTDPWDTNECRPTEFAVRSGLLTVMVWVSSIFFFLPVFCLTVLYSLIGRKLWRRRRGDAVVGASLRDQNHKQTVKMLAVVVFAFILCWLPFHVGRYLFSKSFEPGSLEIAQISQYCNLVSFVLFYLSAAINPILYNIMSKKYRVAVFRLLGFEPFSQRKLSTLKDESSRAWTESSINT
Chain of Neuropeptide Y receptor type 4 (Homo sapiens) (P50391 whole entry): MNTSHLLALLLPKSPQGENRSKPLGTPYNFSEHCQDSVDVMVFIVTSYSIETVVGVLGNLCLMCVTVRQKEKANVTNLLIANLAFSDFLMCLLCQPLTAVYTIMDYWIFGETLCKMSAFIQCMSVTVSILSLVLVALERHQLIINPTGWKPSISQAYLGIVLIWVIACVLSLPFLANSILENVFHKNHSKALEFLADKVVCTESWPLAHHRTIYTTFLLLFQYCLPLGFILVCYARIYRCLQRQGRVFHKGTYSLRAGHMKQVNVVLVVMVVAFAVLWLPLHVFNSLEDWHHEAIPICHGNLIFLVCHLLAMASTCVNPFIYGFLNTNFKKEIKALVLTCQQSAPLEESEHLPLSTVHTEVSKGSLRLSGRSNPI

With `CC(=O)N[C@@H](CCCCNC(=O)CCCCCNC(=O)[C@H](CCC(N)=O)NC(=O)[C@H](CC(C)C)NC(=O)[C@@H](Cc1c[nH]c2ccccc12)NC(=O)[C@H](Cc1ccccc1)NC(=O)[C@@H](Cc1cccc2ccccc12)NC(=O)[C@@H](N)CCCCN)C(=O)N[C@@H](CC(C)C)C(=O)N[C@@H](CCCNC(=N)N)C(=O)N[C@@H](Cc1cnc[nH]1)C(=O)N[C@@H](Cc1ccc(O)cc1)C(=O)N[C@@H](CC(C)C)C(=O)N[C@@H](CC(N)=O)C(=O)N[C@@H](CC(C)C)C(=O)N[C@@H](CC(C)C)C(=O)N[C@H](C(=O)N[C@@H](CCCNC(=N)N)C(=O)N[C@@H](CCC(N)=O)C(=O)N[C@@H](CCCNC(=N)N)C(=O)N[C@@H](Cc1ccc(O)cc1)C(N)=O)[C@@H](C)O`, the EC50 in assay [1] amounted to 0.0883 µM; in assay [3], 0.0039 µM. Besides, the Efficacy in [2] is 85%; in [4], 84%; in [7], greater than 66%; in [8], 35%; in [9] it was greater than 56%. Moreover, the IC50 in assay [5] came out at 0.0782 µM; in [6], 0.009 µM.

Consider `CC(=O)NC(CNC(=O)CCC(=O)N[C@@H](CCCCN)C(=O)N[C@H](Cc1cccc2ccccc12)C(=O)N[C@@H](Cc1ccccc1)C(=O)N[C@H](Cc1c[nH]c2ccccc12)C(=O)N[C@@H](CC(C)C)C(=O)N[C@@H](CC(C)C)C(N)=O)C(=O)N[C@@H](CC(C)C)C(=O)N[C@@H](CCCNC(=N)N)C(=O)N[C@@H](Cc1cnc[nH]1)C(=O)N[C@@H](Cc1ccc(O)cc1)C(=O)N[C@@H](CC(C)C)C(=O)N[C@@H](CC(N)=O)C(=O)N[C@@H](CC(C)C)C(=O)N[C@@H](CC(C)C)C(=O)N[C@H](C(=O)N[C@@H](CCCNC(=N)N)C(=O)N[C@@H](CCC(N)=O)C(=O)N[C@@H](CCCNC(=N)N)C(=O)N[C@@H](Cc1ccc(O)cc1)C(N)=O)[C@@H](C)O` (stereo not given in full), for which the EC50 in [1] turned out to be 0.0417 µM; in assay [3], 0.0032 µM. For the same compound, the Efficacy in [2] was 82%; in [4] it was 84%; in [7], less than 25%; in [8], less than 25%; in assay [9] it was 33%. Also, the IC50 in assay [5] came to 0.0971 µM; in assay [6] it was 0.0614 µM. The result in the assay on Mus musculus [10], in the assay with Mus musculus [11], in the assay with Mus musculus [12], in the assay on Mus musculus [13], in the assay with Mus musculus [14] and in the assay on Mus musculus [15] was inactive. Moreover, in the assay on Mus musculus [17], the outcome was inactive. Besides, in the assay on Mus musculus [16], the inhibition result was “Active”.

As to `CC(=O)N[C@@H](CC(C)C)C(=O)N[C@@H](CCCNC(=N)N)C(=O)N[C@@H](Cc1cnc[nH]1)C(=O)N[C@@H](Cc1ccc(O)cc1)C(=O)N[C@@H](CC(C)C)C(=O)N[C@@H](CC(N)=O)C(=O)N[C@@H](CC(C)C)C(=O)N[C@@H](CC(C)C)C(=O)N[C@H](C(=O)N[C@@H](CCCNC(=N)N)C(=O)N[C@@H](CCC(N)=O)C(=O)N[C@@H](CCCNC(=N)N)C(=O)N[C@@H](Cc1ccc(O)cc1)C(N)=O)[C@@H](C)O` (Ac-LRHYLNLLTRQRY-NH2), the outcome in the assay on Mus musculus [10], with Mus musculus [11], in the assay with Mus musculus [12] and in the assay with Mus musculus [13] was inactive. In addition, the inhibition entry with Mus musculus [16] is “inactive”.

With `CC(=O)N[C@@H](CCCCNC(=O)CCNC(=O)[C@H](CCC(N)=O)NC(=O)[C@H](CC(C)C)NC(=O)[C@@H](Cc1c[nH]c2ccccc12)NC(=O)[C@H](Cc1ccccc1)NC(=O)[C@@H](Cc1cccc2ccccc12)NC(=O)[C@@H](N)CCCCN)C(=O)N[C@@H](CC(C)C)C(=O)N[C@@H](CCCNC(=N)N)C(=O)N[C@@H](Cc1cnc[nH]1)C(=O)N[C@@H](Cc1ccc(O)cc1)C(=O)N[C@@H](CC(C)C)C(=O)N[C@@H](CC(N)=O)C(=O)N[C@@H](CC(C)C)C(=O)N[C@@H](CC(C)C)C(=O)N[C@H](C(=O)N[C@@H](CCCNC(=N)N)C(=O)N[C@@H](CCC(N)=O)C(=O)N[C@@H](CCCNC(=N)N)C(=O)N[C@@H](Cc1ccc(O)cc1)C(N)=O)[C@@H](C)O`, the EC50 in [1] amounted to 0.0999 µM; in assay [3], 0.0017 µM. Further, the Efficacy in assay [2] is 88%; in assay [4] it was 86%; in assay [7], greater than 66%; in assay [8] it was 46%; in assay [9], greater than 56%. Also, the IC50 in [5] amounted to 0.126 µM; in assay [6], 0.0147 µM.

For the origin of these results see ChEMBL document CHEMBL3576822 (J Med Chem, 2015).
